How the values were obtained:
[1] = Cytotoxicity against MDCK cells assessed as reduction in cell viability incubated for 48 hrs by MTT assay; assay type: cell-based, Canis lupus familiaris; conditions: dog
In short: (§1)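 MDCK cells (2 × 10⁴/well) grown 24 h, then given serial compound dilutions or DMSO in DMEM with 10% FBS for 48 h at 37 °C. MTT (5 mg/mL in PBS) added for 4 h. Lysed overnight with 10% SDS/0.01 N HCl, then OD read at 620 nm. CC50 is the concentration reducing viability by 50%. At least three independent experiments in duplicate.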

[2] = biological target: PA/PB1 (Influenza A virus (A/Puerto Rico/8/1934(H1N1)), UniProt P03431+P03433); assay: Inhibition of Influenza A virus 6 His-tagged PA (239 to 716 residues) expressed in Escherichia coli BL21 pLysS/GST-tagged PB1 (1 to 25 residues) expressed in Escherichia coli protein-protein interaction using 3.3',5,5' tetramethyl benzidine as substrate by ELISA
In short: (§2)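 Wells coated with 400 ng 6His-PA(239–716), E. coli BL21(DE3)pLysS-expressed, for 3 h at 37 °C, then blocked with 2% BSA/PBS for 1 h. Then 200 ng GST-PB1(1–25), or GST alone as control, added with compound at various concentrations, overnight at room temperature. Bound PB1 detected with HRP-anti-GST antibody (1:4000 in PBS/2% FBS). IC50 is the concentration halving PA–PB1 binding. At least three independent experiments in duplicate.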

Influenza A virus [3] = assay: Antiviral activity against Influenza A virus A/PR/8/34(H1N1) infected in MDCK cells assessed as inhibition of plaque formation for 48 hrs by plaque reduction assay; assay type: functional, organism-based; conditions: A/Puerto Rico/8/1934(H1N1)
In short: (§3)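 MDCK monolayers (5 × 10⁵ cells/well, seeded 24 h earlier) washed with serum-free DMEM. Infected with A/PR/8/34 at 40 PFU/well for 1 h at 37 °C, in DMEM with TPCK-trypsin and 0.14% BSA, with compound or DMSO present. Overlay of the same medium plus 1.2% Avicel and compound. At 48 h, fixed with 4% formaldehyde and stained with 0.1% toluidine blue. Plaques counted against DMSO control set at 100%. At least three independent experiments in duplicate.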

SARS-CoV-2 = assay: microbe, parasite or virus in culture; assay type: functional, organism-based, Vero E6; conditions: Severe acute respiratory syndrome coronavirus 2, Vero C1008
[4] = Cytotoxicity against MDCK cells assessed as reduction in cell viability by MTT assay; assay type: cell-based, Canis lupus familiaris; conditions: dog; in short: as §1
Influenza A virus [5] = assay: Antiviral activity against Influenza A virus A/PR/8/34(H1N1) infected in MDCK cells assessed as inhibition of viral replication by plaque reduction assay; assay type: functional, organism-based; conditions: A/Puerto Rico/8/1934(H1N1); in short: as §3
[6] = biological target: PA/PB1 (Influenza A virus (A/Puerto Rico/8/1934(H1N1)), UniProt P03431+P03433); assay: Inhibition of Influenza A virus PA-PB1 protein-protein interaction by ELISA; assay type: protein assay; in short: as §2
[7] = Cytotoxicity against African green monkey Vero E6 cells assessed as reduction in cell viability incubated for 1 to 2 hrs by MTS assay; assay type: cell-based, Vero C1008; conditions: chlorocebus sabaeus, time 1-2 hrs
In short: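 Vero E6 cell viability measured by the colorimetric formazan-based MTS assay. Means of duplicate experiments.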

[8] = biological target: RNA-directed RNA polymerase (Influenza A virus (strain A/Puerto Rico/8/1934 H1N1), UniProt P03428+P03431+P03433); assay: Inhibition of RdRP activity in Influenza A virus A/PR/8/34(H1N1) infected in HEK293T cells incubated for 24 hrs by minireplicon based dual luciferase assay; assay type: cell-based, Influenza A virus (A/Puerto Rico/8/1934(H1N1))
In short: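 HEK293T cells (2 × 10⁵/well) plated overnight. Calcium-phosphate transfected with PB1, PB2, PA and NP plasmids (100 ng each), pPolI-Flu-ffLuc reporter (50 ng) and pRL-SV40 (50 ng), with compound or DMSO. Medium replaced at 5 h with compound-containing DMEM. Dual luciferase read at 24 h post-transfection. Firefly normalised to Renilla, with DMSO set at 100% polymerase activity.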

Compound | CC50 at 48 h [1] [µM] | IC50 [2] [µM] | EC50 (Influenza A virus [3]) [µM] | EC50 (SARS-CoV-2) [µM] | also measured
NC(=O)c1ccccc1NC(=O)c1nc2nccc(-c3ccccc3)n2n1 | > 250 | 21 | > 100 |  | 
COc1ccc(C(=O)Nc2nc3nc(-c4ccccc4)cc(C)n3n2)cc1 | > 250 |  | > 100 | > 100 | 
Cc1cc(-c2ccccc2)nc2nc(NC(=O)c3ccccc3F)nn12 | > 250 |  | > 100 | 30.6 | 
Cc1cc(-c2ccccc2)nc2nc(NC(=O)c3ccc(N)cc3)nn12 | > 250 |  | > 100 | 44 | 
Cc1cc(-c2ccccc2)n2nc(C(=O)Nc3ccccc3C(=O)O)nc2n1 | > 250 | 116 | > 100 |  | 
Cc1cc(-c2ccccc2)nc2nc(-c3nc4ccccc4c(=O)o3)nn12 | > 200 | 123 | > 100 |  | 
NC(=O)c1c(NC(=O)c2nc3ncc(-c4ccccc4)cn3n2)sc2c1CCCCC2 | 100 | 35 | > 80 |  | 
COc1ccc(C(=O)Nc2nc3n(n2)C(c2ccccc2)C=C(C)N3)cc1 (configuration not stated) |  |  |  |  | CC50 [4]: 240 µM; EC50 (Influenza A virus [5]): > 100 µM; IC50 [6]: 171 µM
NC(=O)c1ccccc1NC(=O)c1nc2ncc(-c3ccccc3)cn2n1 | > 250 | > 200 | > 100 |  | 
O=C(Nc1nc2nccc(-c3ccccc3)n2n1)c1ccccc1 | > 250 | > 200 | > 100 |  | 
Cc1cc(-c2ccccc2)nc2nc(C(=O)Nc3ccccc3F)nn12 | > 250 |  | 83.8 | 34.5 | CC50 [7]: > 100 µM
O=C(Nc1nc2ncc(-c3ccccc3)cn2n1)c1ccccc1 | > 250 | > 200 | > 100 |  | 
O=C(Nc1nc2nc(-c3ccccc3)ccn2n1)c1ccccc1 | > 250 | 165 | > 100 |  | 
CCCOc1ccc(C(=O)Nc2nc3nc(-c4ccccc4)cc(C)n3n2)cc1 | 247 |  | > 100 | 65.3 | 
Cc1cc(-c2ccccc2)n2nc(-c3nc4ccccc4c(=O)o3)nc2n1 | > 250 | 19.5 | 16 |  | EC50 [8]: 21 µM
Cc1cc(-c2ccccc2)nc2nc(NC(=O)c3ccc(O)c(O)c3)nn12 | 112 |  | > 100 | > 100 | 
COC(=O)c1ccccc1NC(=O)c1nc2nc(C)cc(-c3ccccc3)n2n1 | > 250 | 26.5 | > 80 |  | 
O=C(Nc1nc2nc(-c3ccccc3)cc(O)n2n1)c1ccccc1 | > 250 | 21 | > 100 |  | 
Cc1cc(-c2ccccc2)nc2nc(NC(=O)c3ccc([N+](=O)[O-])cc3)nn12 | > 250 |  | > 100 | > 100 | 
Cc1cc(-c2ccccc2)nc2nc(C(=O)Nc3ccccc3C(=O)O)nn12 | > 250 | 32 | > 100 |  | 
NC(=O)c1c(NC(=O)c2nc3nccc(-c4ccccc4)n3n2)sc2c1CCCCC2 | > 200 | 22 | > 60 |  | 
COC(=O)c1ccccc1NC(=O)c1nc2nc(-c3ccccc3)cc(C)n2n1 | > 250 | 22.3 | > 100 |  | 
NC(=O)c1ncn([C@@H]2O[C@H](CO)[C@@H](O)[C@H]2O)n1 [RIBAVIRIN] | > 250 |  | 10 |  | EC50 [8]: 16 µM
N#C[C@@]1(c2ccc3c(N)ncnn23)O[C@H](CO)[C@@H](O)[C@H]1O [GS-441524] |  |  |  | 0.89 | 

Source: ChEMBL document CHEMBL4837208, “1,2,4-Triazolo[1,5-a]pyrimidines: Efficient one-step synthesis and functionalization as influenza polymerase PA-PB1 interaction disruptors” (Eur J Med Chem, 2021)
